ChEMBL document CHEMBL3797076, “5-HT2 receptor affinity, docking studies and pharmacological evaluation of a series of 1,3-disubstituted thiourea derivatives” (Eur J Med Chem, 2016)
The source made the active and inactive calls. The rule behind the calls is not given here.

Experiments:
[1] = biological target: 5-hydroxytryptamine receptor 2A (Rattus norvegicus, UniProt P14842); assay: Displacement of [3H]ketanserin from 5HT2A receptor in Sprague-Dawley rat brain cortex incubated for 15 mins
In short: (§1)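 Rat frontal cortex homogenized in 50 mM Tris-HCl, 0.5 mM EDTA, 10 mM MgCl2, pH 7.4, washed, resuspended with 0.1% ascorbate and pargyline. Triplicates: 5-HT2A used 0.4 nM [3H]ketanserin, cinanserin for nonspecific binding; 5-HT2C used 1 nM [3H]mesulergine, mianserin nonspecific, 100 nM spiperone added. 15 min at 37 C, glass-fiber filtration.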

[2] = biological target: T1, 5-hydroxytryptamine receptor 2C (Rattus norvegicus, UniProt P08909); assay: Displacement of [3H]mesulergine from 5HT2C receptor in Sprague-Dawley rat brain cortex incubated for 15 mins; in short: as §1
T1 sequence (P08909 whole entry): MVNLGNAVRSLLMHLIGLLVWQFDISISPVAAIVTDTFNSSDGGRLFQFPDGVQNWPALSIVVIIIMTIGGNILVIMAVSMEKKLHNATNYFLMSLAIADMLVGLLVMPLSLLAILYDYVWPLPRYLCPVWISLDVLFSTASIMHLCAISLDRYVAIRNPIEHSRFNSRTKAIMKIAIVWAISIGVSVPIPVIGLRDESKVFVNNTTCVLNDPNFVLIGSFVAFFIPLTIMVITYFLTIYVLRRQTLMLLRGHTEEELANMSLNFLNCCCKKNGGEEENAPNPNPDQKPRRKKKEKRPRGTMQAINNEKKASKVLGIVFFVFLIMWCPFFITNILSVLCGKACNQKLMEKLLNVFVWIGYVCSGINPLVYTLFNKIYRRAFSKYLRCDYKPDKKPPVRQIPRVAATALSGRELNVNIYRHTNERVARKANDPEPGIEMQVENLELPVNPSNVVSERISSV

[3] = test system: Mus musculus; assay: Inhibition of 5-HTP-induced head twitch response in ddY mouse at >=1 mg/kg, po administered 1 hr before 5-HTP injection measured after 30 mins relative to untreated control; type: functional
[4] = test system: Mus musculus; assay: Antinociceptive activity in Albino Swiss mouse assessed as inhibition of acetic acid-induced writhing response at 0.1 ED50, ip administered 60 mins prior to test measured for 10 mins; type: functional, organism-based
In short: (§2)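 Male Albino Swiss mice, i.p. dosing in 0.5% methylcellulose 60 min beforehand; 0.6% acetic acid injected i.p., writhing episodes counted for 10 min beginning 5 min after acid. Mean ± SEM; one-way ANOVA with Dunnett's test vs control.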

[5] = test system: Mus musculus; assay: Inhibition of amphetamine-induced hyperlocomotion in Albino Swiss mouse at 0.1 ED50, ip administered 60 mins prior to test measured for 30 mins by photoresistor actometer analysis; type: functional
In short: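 Single male Albino Swiss mice; compound i.p. 60 min and amphetamine 5 mg/kg s.c. 30 min before test. Photoresistor actometers (circular cage, two light beams) counted beam crossings over 30 min; mean ± SEM, Dunnett's test vs control.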

[6] = test system: Mus musculus; assay: Neurotoxicity in Albino Swiss mouse assessed as induction of myorelaxation at 0.0125 to 0.1 ED50, ip after 60 mins by chimney test; type: toxicity, organism-based; conditions: in vivo, 1 h
[7] = test system: Mus musculus; assay: Neurotoxicity in Albino Swiss mouse assessed as induction of myorelaxation at 0.0125 to 0.1 ED50, ip after 60 mins by rotarod test; type: toxicity, organism-based; conditions: in vivo, 1 h
[8] = test system: Mus musculus; assay: Neurotoxicity in Albino Swiss mouse assessed as impairment in motor coordination at 0.0125 to 0.1 ED50, ip after 60 mins by chimney test; type: toxicity, organism-based; conditions: in vivo, 1 h
[9] = test system: Mus musculus; assay: Neurotoxicity in Albino Swiss mouse assessed as impairment in motor coordination at 0.0125 to 0.1 ED50, ip after 60 mins by rotarod test; type: toxicity, organism-based; conditions: in vivo, 1 h
[10] = test system: Mus musculus; assay: Toxicity in ip dosed Albino Swiss mouse assessed as loss of righting reflex administered 60 mins before test measured up to 48 hrs; type: organism-based; conditions: in vivo
In short: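 Acute toxicity in male Albino Swiss mice by Litchfield-Wilcoxon method: ED50 for loss of righting reflex after i.p. dosing, observed at 15, 30, 60, 180 min and 24, 48 h.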

[11] = test system: Mus musculus; assay: Toxicity in Albino Swiss mouse assessed as inhibition of spontaneous locomotor activity at 0.1 ED50, ip administered 60 mins before test measured for 30 mins by photoresistor actometer analysis; type: organism-based; conditions: in vivo, 0.5 h
In short: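 Spontaneous locomotion of single male Albino Swiss mice recorded in two-beam photoresistor actometers as beam crossings for 30 min, beginning 60 min after i.p. compound (suspension in 0.5% methylcellulose).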

[12] = test system: Mus musculus; assay: Inhibition of 5-HTP-induced head twitch response in Albino Swiss mouse at 0.1 ED50, ip administered 60 mins before 5-HTP injection relative to untreated control; type: functional
In short: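 Male Albino Swiss mice given compound i.p. (0.1 ED50, 0.5% methylcellulose) 60 min before the test; L-5-HTP 230 mg/kg i.p. injected immediately before. Head twitches counted; mean ± SEM, Dunnett's test vs control.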

[13] = test system: Mus musculus; assay: Antinociceptive activity in Albino Swiss mouse assessed as inhibition of acetic acid-induced writhing response at 0.025 to 0.05 ED50, ip administered 60 mins prior to test measured for 10 mins; type: functional, organism-based; in short: as §2
[14] = test system: Mus musculus; assay: Antinociceptive activity in Albino Swiss mouse assessed as inhibition of acetic acid-induced writhing response at 0.05 ED50, ip administered 60 mins prior to test measured for 10 mins in presence of opioid receptor antagonist naloxone; type: functional, organism-based
[15] = test system: Mus musculus; assay: Anticonvulsant activity in Albino Swiss mouse assessed as protection against pentetrazol-induced tonic seizure at 0.1 ED50, ip administered 60 mins prior to test relative to untreated control; type: functional
In short: (§3)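 Male Albino Swiss mice (18-30 g); compound given i.p. as suspension in 0.5% methylcellulose 60 min before test; pentylenetetrazole 110 mg/kg s.c. Scored as number of mice with clonic seizures, tonic convulsions and deaths per animals tested; Fisher's exact test vs solvent control.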

[16] = test system: Mus musculus; assay: Anticonvulsant activity in Albino Swiss mouse assessed as protection against pentetrazol-induced clonic seizure at 0.1 ED50, ip administered 60 mins prior to test relative to untreated control; type: functional; in short: as §3
[17] = test system: Mus musculus; assay: Protection against pentetrazol-induced mortality in Albino Swiss mouse at 0.05 ED50, ip administered 60 mins prior to test; type: functional, organism-based; in short: as §3
[18] = test system: Mus musculus; assay: Decrease in body temperature in Albino Swiss mouse at 0.1 ED50, ip administered 60 mins before test measured 60 to 120 mins post dose; type: functional, organism-based
In short: (§4)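 Normothermic male Albino Swiss mice; rectal temperature by thermistor thermometer. Baseline taken as mean of readings at 60 and 30 min before dosing; i.p. dose (0.1 ED50, 0.5% methylcellulose vehicle) then readings at 30, 60, 90, 120 min (to 180 min for some). Change = final minus initial; Bonferroni post hoc test.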

[19] = test system: Mus musculus; assay: Inhibition of (+/-)DOI-induced head twitch response in Albino Swiss mouse at 5 mg/kg, ip administered 60 mins before (+/-)DOI injection measured for 20 mins relative to untreated control; type: functional
In short: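 Male Albino Swiss mice; compounds suspended in 0.5% methylcellulose, injected i.p. 60 min before (±)DOI 2.5 mg/kg i.p.; head twitches counted over 20 min. Mean ± SEM, percent reduction versus DOI-treated group; one-way ANOVA with Bonferroni post hoc test.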

[20] = test system: Mus musculus; assay: Protection against pentetrazol-induced mortality in Albino Swiss mouse at 0.1 ED50, ip administered 60 mins prior to test relative to untreated control; type: functional
In short: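 Male Albino Swiss mice (18–30 g). Compound given i.p. as suspension in 0.5% methylcellulose (10 mL/kg), 60 min before test; controls got vehicle. Dose expressed as fraction of ED50 (loss of righting reflex within 48 h). Convulsions induced by pentylenetetrazole 110 mg/kg s.c.; dead animals counted per group (n=10; control n=16). Significance vs control by Fisher's exact test.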

[21] = test system: Mus musculus; assay: Anticonvulsant activity in Albino Swiss mouse assessed as protection against pentetrazol-induced clonic seizure at 0.05 ED50, ip administered 60 mins prior to test relative to untreated control; type: functional, organism-based; in short: as §3
[22] = test system: Mus musculus; assay: Effect on body temperature in Albino Swiss mouse at 0.1 ED50, ip administered 60 mins before test measured 30 to 180 mins post dose; type: functional, organism-based; in short: as §4

Chain of 5-hydroxytryptamine receptor 2A (P14842 whole entry): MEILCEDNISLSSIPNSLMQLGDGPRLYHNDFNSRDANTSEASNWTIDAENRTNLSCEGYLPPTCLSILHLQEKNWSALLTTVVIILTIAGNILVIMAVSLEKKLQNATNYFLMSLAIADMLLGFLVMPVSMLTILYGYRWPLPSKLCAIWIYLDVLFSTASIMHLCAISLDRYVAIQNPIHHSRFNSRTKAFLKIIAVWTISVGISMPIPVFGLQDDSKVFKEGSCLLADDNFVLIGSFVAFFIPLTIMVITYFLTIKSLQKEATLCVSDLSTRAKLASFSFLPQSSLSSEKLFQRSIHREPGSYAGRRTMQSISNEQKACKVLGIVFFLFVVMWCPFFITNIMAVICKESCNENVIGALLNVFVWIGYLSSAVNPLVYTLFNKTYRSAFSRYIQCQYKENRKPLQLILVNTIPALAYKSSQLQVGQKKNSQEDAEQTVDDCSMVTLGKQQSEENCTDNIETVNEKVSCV

| Compound | Ki [1] | Ki [2] | inhibition (INH) [3] | inhibition [4] | Activity [6] | Activity [7] | Activity [8] | Activity [9] | ED50 [10] | Activity [11] | inhibition [13] | inhibition [14] | Activity [15] | further results |
| --- | --- | --- | --- | --- | --- | --- | --- | --- | --- | --- | --- | --- | --- | --- |
| O=[N+]([O-])c1cc(NC(=S)Nc2ccccc2)ccc1Cl | > 10 µM | > 10 µM |  |  |  |  |  |  |  |  |  |  |  |  |
| Cc1nc2sccn2c(=O)c1CCN1CCC(=C(c2ccc(F)cc2)c2ccc(F)cc2)CC1 [RITANSERIN] |  |  | >80% |  |  |  |  |  |  |  |  |  |  |  |
| O=[N+]([O-])c1cc(NC(=S)NCc2ccccc2)ccc1Cl | > 10 µM | > 10 µM |  | Active | Non-toxic | Non-toxic | Non-toxic | Non-toxic | 909 mg/kg | Non-toxic | Active | Active | 43.75% | inhibition [5]: inactive; inhibition (INH) [12]: 70.5%; Activity [16]: 43.75%; Activity [17]: Active; Activity [18]: Active |
| O=C(c1ccc(F)cc1)C1CCN(CCn2c(=O)[nH]c3ccccc3c2=O)CC1 [KETANSERIN] |  |  | >80% |  |  |  |  |  |  |  |  |  |  | inhibition in vivo at 5 mg/kg [19]: 100% |
| O=C(NC(=S)Nc1ccc(Cl)c([N+](=O)[O-])c1)c1ccccc1 | > 10 µM | > 10 µM |  |  |  |  |  |  |  | Non-toxic |  |  |  |  |
| FC(F)(F)c1cccc(NC(=S)NCCc2ccccc2)c1 | > 10 µM | > 10 µM |  | Active | Non-toxic | Non-toxic | Non-toxic | Non-toxic | 709.6 mg/kg | Non-toxic | Active | Active | 46.66% | inhibition (INH) [5]: 42.48%; inhibition [12]: inactive; Activity [20]: 48.33%; Activity [21]: inactive; Activity [22]: inactive |
